These results are taken from ChEMBL document CHEMBL2424567, “Hybrid peptides endomorphin-2/DAMGO: design, synthesis and biological evaluation” (Eur J Med Chem, 2013).

The source made the active and inactive calls. Non-standard residues stand in square brackets, D forms with d. Residues, ends and D or L forms follow the SMILES beside them. *: point of attachment. NHCH2CH2OH = OCCN*; Sar = CNCC(=O)O

Data set [1] has as its system Mus musculus. The data set is described as follows: Analgesic activity in icv dosed CD1 mouse assessed as inhibition of heat-induced jumping behaviour after 5 to 30 mins by hot plate method. The format is functional. Summed up: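 Male CD-1 mice (25–30 g), lightly isoflurane-anaesthetised, injected i.c.v. 2 mm caudal and 2 mm lateral of bregma, 3 mm depth, 5 µL; various doses. Plate held at 55.0 ± 0.1 °C; latency to paw licking or jumping, 60 s cut-off. Baseline is the mean of three readings 15 min apart; readings at 5, 10, 15, 20 and 30 min. Result as %MPE; AD50 with 95% confidence limits by graded dose–response.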
(In general: In hot-plate and tail-flick tests a longer latency is read as antinociception.)

Data set [2] relates to Mus musculus. The data set is described as follows: Antinociceptive effect in icv dosed CD1 mouse assessed as increase in tail-flick latency period by tail flick test. The format is functional. Summed up:
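Male CD-1 mice (25–30 g) given i.c.v. injection under light isoflurane (2 mm caudal/2 mm lateral of bregma, 3 mm deep, 5 µL), various doses. Radiant infrared heat focused 3–4 cm from tail tip; withdrawal latency with 15 s cut-off. Baseline is the mean of three readings 15 min apart; readings at 5–30 min. Result as %MPE; AD50 with 95% confidence limits by graded dose–response.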

For a further data set, the target named is Mu-type opioid receptor (Rattus norvegicus, UniProt P33535). The data set is described as follows: Displacement of [3H]DAMGO from mu opioid receptor in Wistar rat brain membranes by liquid scintillation counting. In kind it is cell membranes, Membrane. On the technique in general: In a radioligand displacement assay an active substance lowers the binding of a labelled ligand.

For data set [3], the target named is Delta-type opioid receptor (Rattus norvegicus, UniProt P33533). The data set is described as follows: Displacement of [3H]Ile5,6deltorphin-2 from delta opioid receptor in Wistar rat brain membranes by liquid scintillation counting. In kind it is cell membranes, Membrane.
Data set [4] can be described thus: Half life in human plasma at 100 ug/mL. The format is ADME, cell-free. Summed up: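 Thawed human plasma spiked with compound in DMSO to 100 µg/mL final, incubated at 37 °C. Samples taken at set times were quenched with 5% ZnSO4/MeOH/ACN (5:3:2), centrifuged, and the supernatant analysed by reversed-phase HPLC-UV (275 or 254 nm). Calibration range 10–100 µg/mL. Three independent experiments.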

A further data set is filed under the species Rattus norvegicus. The data set is described as follows: Selectivity ratio of Ki for delta opioid receptor in Wistar rat brain membranes to Ki for mu opioid receptor in Wistar rat brain membranes. In kind it is cell membranes. The settings on record: Membrane. Summed up: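 Washed Wistar rat brain membranes (0.2–0.4 mg/ml protein) incubated 30 min at 25 °C in 50 mM Tris-HCl pH 7.4 with BSA, captopril, bestatin and phosphoramidon (1 µM each). Radioligands were [3H]DAMGO (0.9–1.2 nM, μ) or [3H]Ile5,6-deltorphin-2 (0.8–1.3 nM, δ); competitor at 10^-11–10^-5 M; nonspecific binding with 10 µM naloxone. Filtration and scintillation counting; Ki by Cheng–Prusoff; δ/μ Ki ratio.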

Delta-type opioid receptor, sequence (P33533 whole entry): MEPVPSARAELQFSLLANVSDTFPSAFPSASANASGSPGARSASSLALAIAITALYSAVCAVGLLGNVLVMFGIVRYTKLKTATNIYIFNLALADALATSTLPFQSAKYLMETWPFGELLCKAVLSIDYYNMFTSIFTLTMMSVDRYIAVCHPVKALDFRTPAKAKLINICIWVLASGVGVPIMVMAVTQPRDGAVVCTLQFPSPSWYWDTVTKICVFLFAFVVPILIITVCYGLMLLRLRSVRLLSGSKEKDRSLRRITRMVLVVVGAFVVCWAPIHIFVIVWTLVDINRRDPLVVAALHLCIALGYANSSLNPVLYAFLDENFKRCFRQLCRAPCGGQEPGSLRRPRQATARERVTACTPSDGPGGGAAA
Mu-type opioid receptor, sequence (P33535 whole entry): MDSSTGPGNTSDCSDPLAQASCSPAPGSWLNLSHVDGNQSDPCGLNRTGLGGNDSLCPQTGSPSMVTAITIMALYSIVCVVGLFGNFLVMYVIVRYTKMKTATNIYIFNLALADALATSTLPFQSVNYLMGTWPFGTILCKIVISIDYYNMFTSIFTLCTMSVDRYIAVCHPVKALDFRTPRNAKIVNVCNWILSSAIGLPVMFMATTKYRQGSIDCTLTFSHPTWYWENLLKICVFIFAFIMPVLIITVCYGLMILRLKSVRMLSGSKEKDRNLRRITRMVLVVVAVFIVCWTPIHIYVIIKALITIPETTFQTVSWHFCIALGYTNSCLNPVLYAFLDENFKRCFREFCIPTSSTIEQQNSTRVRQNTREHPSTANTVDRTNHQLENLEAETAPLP

On to `NC(=O)[C@H](Cc1ccccc1)NC(=O)[C@H](Cc1ccccc1)NC(=O)[C@@H]1CCCN1C(=O)[C@@H](N)Cc1ccc(O)cc1` [ENDOMORPHIN 2], for which the AD50 in the data set on Mus musculus [1] stood at 2.29 nmol; in the data set on Mus musculus [2], 1.49 nmol.

One may read the Ki as a dissociation constant, usually derived from enzyme kinetics or from competition with a known ligand. `CC[C@H](C)[C@H](NC(=O)[C@H](CCC(=O)O)NC(=O)[C@H](Cc1ccccc1)NC(=O)[C@H](C)NC(=O)[C@@H](N)Cc1ccc(O)cc1)C(=O)N[C@H](C(=O)NCC(N)=O)[C@@H](C)CC`: the inhibitory constant (Ki) on Mu-type opioid receptor is > 10000 nM.

As usually defined, the half-life is the time in which the quantity being followed falls by half. Higher therefore signals slow decline. For `CN(C(=O)[C@H](Cc1ccccc1)N(C)C(=O)[C@@H]1CCCN1C(=O)[C@@H](N)Cc1ccc(O)cc1)[C@@H](Cc1ccccc1)C(=O)NCCO.O=C(O)C(F)(F)F`, the AD50 is 3.77 nmol in the data set with Mus musculus [1] and 2.65 nmol in the data set on Mus musculus [2]. The Ki was 6400 nM in data set [3] and 34 nM at Mu-type opioid receptor. The compound further yielded a half-life at 100 ug/mL in data set [4] of 40 min. For the same compound, the Ratio Ki in the data set filed under Rattus norvegicus came out at 188.

With `C[C@@H](NC(=O)[C@@H](N)Cc1ccc(O)cc1)C(=O)NCC(=O)N(C)[C@@H](Cc1ccccc1)C(=O)NCCO` [DAMGO], the Ki in data set [3] was > 10000 nM.

`N[C@@H](Cc1ccc(O)cc1)C(=O)N1CCC[C@H]1C(=O)N[C@@H](Cc1ccccc1)C(=O)N[C@@H](Cc1ccccc1)C(=O)NCCO.O=C(O)C(F)(F)F`: the values for the AD50 in the data set with Mus musculus [1] and in the data set with Mus musculus [2] were 6.66 nmol and 3.44 nmol, respectively. The Ki in data set [3] was found to be 799 nM; on Mu-type opioid receptor, 90 nM. In addition, the Ratio Ki in the data set listed under Rattus norvegicus came out at 8.9.

Regarding `CN(C(=O)[C@H](Cc1ccccc1)NC(=O)[C@@H]1CCCN1C(=O)[C@@H](N)Cc1ccc(O)cc1)[C@@H](Cc1ccccc1)C(=O)NCCO.O=C(O)C(F)(F)F`, the results for the AD50 in the data set with Mus musculus [1] and with Mus musculus [2] were 9.44 nmol and 5.56 nmol, respectively. For the same compound, the inhibition constant Ki in data set [3] turned out to be 3860 nM; on Mu-type opioid receptor it was 224 nM. Also, the Ratio Ki in the data set filed under Rattus norvegicus was 17.2.

Turning to `CN(C(=O)[C@@H]1CCCN1C(=O)[C@@H](N)Cc1ccc(O)cc1)[C@@H](Cc1ccccc1)C(=O)N[C@@H](Cc1ccccc1)C(=O)NCCO.O=C(O)C(F)(F)F`, the AD50 in the data set with Mus musculus [1] is 9.6 nmol; in the data set with Mus musculus [2], 3.03 nmol. Moreover, the Ki in data set [3] was > 10000 nM; at Mu-type opioid receptor, 155 nM.

On to `CN(CC(=O)N[C@@H](Cc1ccccc1)C(=O)NCCO)C(=O)[C@@H]1CCCN1C(=O)[C@@H](N)Cc1ccc(O)cc1` (H-YP[Sar]F-NHCH2CH2OH), for which the AD50 result with Mus musculus [1] and in the data set with Mus musculus [2] was “inactive” throughout. The inhibitory constant (Ki) (in data set [3]; on Mu-type opioid receptor) was > 10000 nM each time.
